According to ChEMBL document CHEMBL1122517, “2-Phenylindoles. Relationship between structure, estrogen receptor affinity, and mammary tumor inhibiting activity in the rat” (1984):
Values belong to the compound of their own block, whether it stands above or below them.

Experiments:
[1] = target: T1, Estrogen receptor (Mus musculus) (UniProt O08537+P19785); test: Uterotrophic activity in mice as uterus dry weight (mg)/body weight (g) *100 at 5 ug dose; assay type: functional, tissue-based
In short: (§1)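 Immature 19-day-old female NMRI mice, groups of 10. Compound dose per animal in olive oil (50 µL) sc on 3 consecutive days. Mice were killed 24 h after the last injection. Uteri were Bouin-fixed 20 h, cleaned, washed with alcoholic LiCl, and dried at 100 °C for 24 h. Effect = uterine dry weight (mg)/body weight (g) ×100; mean ± SD.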

[2] = target: T1, Estrogen receptor (Mus musculus); test: Uterotrophic activity in mice as uterus dry weight (mg)/body weight (g) *100 at 25 ug dose; assay type: functional, tissue-based; in short: as §1
[3] = target: T1, Estrogen receptor (Mus musculus); test: Uterotrophic activity in mice as uterus dry weight (mg)/body weight (g) *100 at 125 ug dose; assay type: functional, tissue-based; in short: as §1
[4] = target: T1, Estrogen receptor (Mus musculus); test: Uterotrophic activity in mice as uterus dry weight (mg)/body weight (g) *100 at 1 ug dose; assay type: functional, tissue-based; in short: as §1
[5] = target: Estrogen receptor (Bos taurus) (UniProt Q9XSB5+P49884); test: Relative binding affinity for the calf uterine estrogen receptor measured as the ratio of molar concentration of 17-beta-estradiol (E2) and inhibitor required to decrease the amount of bound [3H]E2 by 50%; assay type: protein assay
In short: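 Competitive binding in calf uterine cytosol with 5×10^-9 M [3H]estradiol, 18 h at 4 °C, Tris/EDTA buffer (0.01 M, pH 7.5). Unbound ligand was removed with dextran-coated charcoal (90 min, 4 °C) and supernatant radioactivity counted. Six competitor concentrations gave 10–90% bound. From semilog plots, RBA = ratio of molar concentrations of estradiol to compound giving 50% decrease in binding, ×100.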

[6] = target: T1, Estrogen receptor (Mus musculus); test: Anti-uterotrophic activity in mice as uterus dry weight (mg)/body weight (g) *100 at 25 ug dose; assay type: functional, tissue-based
In short: (§2)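 Immature female NMRI mice, 19 days old, groups of 10, given sc injections on 3 consecutive days. Each injection held 0.4 μg estrone plus the indole dose per animal, in olive oil (50 μL). Killed 24 h after the last injection. Uteri were fixed in Bouin solution, washed, and dried 24 h at 100 °C. Read-out was uterine dry weight (mg)/body weight (g) × 100, mean ± SD.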

[7] = target: T1, Estrogen receptor (Mus musculus); test: Percentage inhibition of uterotrophic activity at 25 ug dose; assay type: functional
In short: (§3)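 Antiuterotrophic test in immature 19-day-old female NMRI mice (n=10), dosed sc on 3 consecutive days with 0.4 µg estrone per animal per day plus compound in olive oil. Uterine dry weight/body weight ×100 was read 24 h after the last dose. Inhibition % = 100 − [(E_S,T − E_V)/(E_S − E_V)]×100.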

[8] = target: T1, Estrogen receptor (Mus musculus); test: Percentage inhibition of uterotrophic activity at 5 ug dose; assay type: functional; in short: as §3
[9] = target: T1, Estrogen receptor (Mus musculus); test: Percentage inhibition of uterotrophic activity at 125 ug dose; assay type: functional; in short: as §3
[10] = target: T1, Estrogen receptor (Mus musculus); test: Anti-uterotrophic activity in mice as uterus dry weight (mg)/body weight (g) *100 at 125 ug dose; assay type: functional, tissue-based; in short: as §2
[11] = target: T1, Estrogen receptor (Mus musculus); test: Anti-uterotrophic activity in mice as uterus dry weight (mg)/body weight (g) *100 at 5 ug dose; assay type: functional, tissue-based; in short: as §2
[12] = target: T1, Estrogen receptor (Mus musculus); test: Anti-uterotrophic activity in mice as uterus dry weight (mg)/body weight (g) *100 at 1 ug dose; assay type: functional, tissue-based; in short: as §2
Rattus norvegicus [13] = organism: Rattus norvegicus; test: Change in body weight of DMBA-induced mammary carcinoma tumor bearing rats at 2 mg dose; assay type: functional
In short: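 DMBA-induced tumor-bearing Sprague-Dawley rats (20 mg DMBA by gavage at 50 days old), randomized when tumor area exceeded 140 mm². Dose per kg was given sc in olive oil, single dose daily Monday to Thursday, double dose Friday. Body weight was measured twice weekly. Read-out was % change in body weight.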

Rattus norvegicus [14] = organism: Rattus norvegicus; test: Formation of new DMBA-induced mammary carcinoma tumors in rats at 2 mg dose; assay type: functional
In short: (§4)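 DMBA-induced tumors in Sprague-Dawley rats, entered when tumor area exceeded 140 mm². Dose per kg was given sc in olive oil, daily Monday to Thursday with a double dose Friday. Tumors were measured by calipers twice weekly. Tumor number was counted at the start of the test. Complete remission meant the tumor was no longer palpable. Partial remission meant reduction to ≤50% of initial size. New tumor appearance was recorded.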

Rattus norvegicus [15] = organism: Rattus norvegicus; test: Change in DMBA-induced mammary carcinoma tumor area in rats at 2 mg dose; assay type: functional
In short: (§5)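 Female Sprague-Dawley rats got one 20 mg DMBA dose by gavage at 50 days old and were palpated twice weekly from day 30. Rats were randomized once tumor area exceeded 140 mm². Dose (per kg) was given sc in olive oil, once daily Monday to Thursday and doubled on Friday. Tumor area was taken from caliper measurements of two perpendicular axes, twice weekly. Change per animal is given as median % and range.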

Rattus norvegicus [16] = organism: Rattus norvegicus; test: Number of DMBA-induced mammary carcinoma tumors in rats at 2 mg dose; assay type: functional; in short: as §4
Rattus norvegicus [17] = organism: Rattus norvegicus; test: Percent unchanged DMBA-induced mammary carcinoma tumors in rats at 2 mg dose; assay type: functional
In short: (§6)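 Female Sprague-Dawley rats, 50 days old, given a single 20 mg DMBA dose in 1 mL olive oil by gavage. Rats were palpated twice weekly from day 30, and those without tumors by day 70 were discarded. Rats were randomized once tumor area exceeded 140 mm². Drug dose was per kg in olive oil (1 mL/kg) sc, single dose Mon–Thu and double dose Fri. Tumor area (caliper, two perpendicular axes) and body weight were measured twice weekly.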

Rattus norvegicus [18] = organism: Rattus norvegicus; test: Complete remission (%) of DMBA-induced mammary carcinoma tumors in rats at 2 mg dose; assay type: functional; in short: as §4
[19] = target: T1, Estrogen receptor (Mus musculus); test: Uterotrophic activity in mice as uterus dry weight (mg)/body weight (g) *100 at 0.2 ug dose; assay type: functional, tissue-based; in short: as §1
Rattus norvegicus [20] = organism: Rattus norvegicus; test: Percent progressive DMBA-induced mammary carcinoma tumors in rats at 2 mg dose; assay type: functional; in short: as §6
Rattus norvegicus [21] = organism: Rattus norvegicus; test: Partial remission (%) of DMBA-induced mammary carcinoma tumors in rats; assay type: functional; in short: as §4
Rattus norvegicus [22] = organism: Rattus norvegicus; test: Change in DMBA-induced mammary carcinoma tumor area in rats at 2 mg dose; -100-231; assay type: functional; in short: as §5

T1 sequence (O08537 whole entry, looked up): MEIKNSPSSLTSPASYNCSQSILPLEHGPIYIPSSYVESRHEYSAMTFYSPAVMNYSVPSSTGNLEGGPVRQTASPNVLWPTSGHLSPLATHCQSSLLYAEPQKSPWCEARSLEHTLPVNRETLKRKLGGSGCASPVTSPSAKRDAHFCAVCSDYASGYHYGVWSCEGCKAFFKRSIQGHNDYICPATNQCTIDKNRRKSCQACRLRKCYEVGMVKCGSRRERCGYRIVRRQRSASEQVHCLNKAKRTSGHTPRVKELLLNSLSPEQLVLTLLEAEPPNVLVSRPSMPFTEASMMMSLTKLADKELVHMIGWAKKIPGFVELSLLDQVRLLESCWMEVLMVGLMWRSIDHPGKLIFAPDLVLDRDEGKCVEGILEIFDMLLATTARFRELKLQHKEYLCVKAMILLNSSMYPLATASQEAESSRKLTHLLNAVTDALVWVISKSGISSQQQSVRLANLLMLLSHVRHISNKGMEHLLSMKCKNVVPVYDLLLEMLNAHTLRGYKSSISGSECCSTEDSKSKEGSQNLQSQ
T1 sequence (P19785 whole entry, looked up): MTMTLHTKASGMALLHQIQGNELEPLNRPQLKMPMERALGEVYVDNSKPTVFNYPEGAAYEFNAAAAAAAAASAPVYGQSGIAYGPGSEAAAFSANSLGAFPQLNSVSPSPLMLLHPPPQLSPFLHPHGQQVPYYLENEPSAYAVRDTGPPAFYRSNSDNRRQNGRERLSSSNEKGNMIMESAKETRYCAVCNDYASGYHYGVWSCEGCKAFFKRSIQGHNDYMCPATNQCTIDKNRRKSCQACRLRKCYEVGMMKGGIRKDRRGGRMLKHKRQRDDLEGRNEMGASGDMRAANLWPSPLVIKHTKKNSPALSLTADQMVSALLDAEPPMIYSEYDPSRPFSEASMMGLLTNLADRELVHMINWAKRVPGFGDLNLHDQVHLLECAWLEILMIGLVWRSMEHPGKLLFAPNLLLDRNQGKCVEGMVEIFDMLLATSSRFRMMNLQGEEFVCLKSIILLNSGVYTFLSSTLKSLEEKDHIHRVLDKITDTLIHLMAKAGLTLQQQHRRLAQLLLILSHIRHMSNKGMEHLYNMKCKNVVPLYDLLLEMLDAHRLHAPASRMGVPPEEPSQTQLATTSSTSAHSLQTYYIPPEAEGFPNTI

Structure (SMILES): CCc1c(-c2ccc(OC(C)=O)cc2)n(CC)c2ccc(OC(C)=O)cc12
Uterotrophic effect [1]: 39.1 | Uterotrophic effect [2]: 42.4 | Uterotrophic effect [3]: 40.2 | Uterotrophic effect [4]: 29.5

RBA [5]: 16
Structure (SMILES): CCCn1c(-c2ccc(O)cc2)c(C)c2cc(O)ccc21

RBA [5]: 8.5
Structure (SMILES): CCCn1c(-c2ccc(O)cc2)cc2ccc(O)cc21

RBA [5]: 7.4
Structure (SMILES): CCCn1c(-c2cccc(O)c2)c(C)c2cc(O)ccc21

RBA [5]: 3.8
Structure (SMILES): Cn1c(-c2ccc(O)cc2)cc2ccc(O)cc21

RBA [5]: 3.5
Structure (SMILES): CCCn1c(-c2cccc(O)c2)c(C)c2ccc(O)cc21

RBA [5]: 0.02
Structure (SMILES): CCn1c(-c2ccc(O)cc2)c(C)c2cccc(O)c21

RBA [5]: 4.6
Structure (SMILES): Cc1c(-c2ccc(O)cc2)n(C)c2ccc(O)cc12

RBA [5]: 19
Structure (SMILES): CCCn1c(-c2ccc(O)cc2)c(CC)c2ccc(O)cc21

RBA [5]: 2.2
Structure (SMILES): CCn1c(-c2cccc(O)c2)c(C)c2cc(O)ccc21

RBA [5]: 4.6
Structure (SMILES): CCCCn1c(-c2ccc(O)cc2)c(C)c2cc(O)ccc21

RBA [5]: 0.13
Structure (SMILES): CCc1c(-c2ccc(O)cc2)[nH]c2cc(O)ccc12

RBA [5]: 13
Structure (SMILES): CCCn1c(-c2ccc(O)cc2)c(C)c2ccc(O)cc21

RBA [5]: 1.7
Structure (SMILES): CCn1c(-c2cccc(O)c2)cc2ccc(O)cc21

inhibition [7]: 15% | inhibition [8]: 11% | inhibition [9]: 26%
Structure (SMILES): CCn1c(-c2cccc(OC(C)=O)c2)c(C)c2ccc(OC(C)=O)cc21
Anti-uterotrophic effect [6]: 40.6 | Uterotrophic effect [1]: 17.2 | Uterotrophic effect [2]: 30.2 | Uterotrophic effect [3]: 39.1 | Anti-uterotrophic effect [10]: 37.4 | Anti-uterotrophic effect [11]: 41.7 | Uterotrophic effect [4]: 15.2 | Anti-uterotrophic effect [12]: 46.9

RBA [5]: 5.8
Structure (SMILES): CCn1c(-c2ccc(O)cc2)cc2cc(O)ccc21

Structure (SMILES): CCc1c(-c2ccc(OC(C)=O)cc2)n(CC)c2cc(OC(C)=O)ccc12
Change of body weight (Rattus norvegicus [13]): -13% | New tumors (Rattus norvegicus [14]): 3 | Change of tumor area (Rattus norvegicus [15]): -95% | Uterotrophic effect [1]: 45.6 | Uterotrophic effect [2]: 46.4 | No. of tumors (Rattus norvegicus [16]): 36 | Static tumors (Rattus norvegicus [17]): 5% | Complete remission (Rattus norvegicus [18]): 74% | Uterotrophic effect [19]: 25.5 | Uterotrophic effect [3]: 44.7 | Progressed tumors (Rattus norvegicus [20]): 8% | Partial remission (Rattus norvegicus [21]): 13% | Uterotrophic effect [4]: 36.2 | Change of tumor area (Rattus norvegicus [22]): -100%

RBA [5]: 23
Structure (SMILES): CCc1c(-c2ccc(O)cc2)n(CC)c2ccc(O)cc12

RBA [5]: 5.9
Structure (SMILES): CCc1c(-c2ccc(O)cc2)n(C)c2cc(O)ccc12

RBA [5]: 0.8
Structure (SMILES): Cn1c(-c2ccc(O)cc2)cc2cc(O)ccc21

RBA [5]: 0.01
Structure (SMILES): Oc1ccc(-c2cc3cc(O)ccc3[nH]2)cc1
